Data: ChEMBL document CHEMBL1133476, “Nitrosothiol esters of diclofenac: synthesis and pharmacological characterization as gastrointestinal-sparing prodrugs” (J Med Chem, 2000)

What was measured:
[1] = organism: Rattus norvegicus; assay: Gastric toxicity was measured in rats.; type: organism-based; details: in vivo
Outline: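 Male Sprague-Dawley rats (180-200 g), fasted 24 h with water ad libitum. Single gavage of 100 µmol/kg at 5 mL/kg in 0.5% methocel/5% or 50% PEG-400, 5-10 rats/group. Fasting continued for 18 h, then CO₂ euthanasia. Stomach lesions scored in mm; mean ± SEM.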

[2] = test system: Mus musculus; assay: Level of plasma diclofenac in mice after oral administration of 20 umol/kg of prodrug; type: ADME, organism-based; details: in vivo
Outline: (§1)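 Male CD-1 mice, fasted overnight (≈17 h), given 20 µmol/kg orally by gavage as a suspension in 0.5% methocel/5% or 50% PEG-400. Ketamine/xylazine anesthesia, then cardiac-puncture heparinized blood at 30, 60 and 120 min, a separate group per time point. Plasma diclofenac measured by HPLC with UV detection against authentic standard, meclofenamic acid internal standard.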

[3] = organism: Mus musculus; assay: Analgesic effect measured as % inhibition in PBQ-induced writhing test in mice.; type: functional; parameters: concentration or dose not given beside the values
Outline: (§2)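 Male CD-1 mice (20-25 g), fasted overnight (≈17 h) with water ad libitum. Oral gavage of 100 µmol/kg as a suspension in 0.5% methocel with 5% or 50% PEG-400, 2.5 mL/kg, at least 9 mice/group. PBQ 2 mg/kg ip at 1 h after dosing; writhes counted over 5 min, starting 5 min after PBQ. Read-out is % inhibition of writhing vs vehicle; ratio = % inhibition with the test article / % inhibition with diclofenac, both at 100 µmol/kg po.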

[4] = Activity ratio is the percent inhibition in writhing test at 100 umol/kg, po to that of diclofenac at 100 umol/kg, po administration; type: functional; outline: as §2
[5] = test system: Rattus norvegicus; assay: Antiinflammatory effect measured as % inhibition in carrageenan induced paw edema test in rat.; type: functional
Outline: (§3)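 Male Sprague-Dawley rats (200-250 g), fasted overnight (≈17 h) with water ad libitum. Dosed 100 µmol/kg by gavage at 5 mL/kg in 0.5% methocel/5% or 50% PEG-400, at least 5 rats/group. At 1 h, 50 µL of 1% carrageenan injected subplantar into the right […] paw. Paw volume read by water displacement at 0 and 3 h. Result is % inhibition of the volume increase; ratio relative to diclofenac at the same dose.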

[6] = Activity ratio is the percent inhibition of paw volume increase at 100 umol/kg, po to that of diclofenac at 100 umol/kg, po administration; type: functional; outline: as §3
[7] = test system: Mus musculus; assay: Level of plasma diclofenac in mice after oral administration; type: ADME, organism-based; details: in vivo; outline: as §1

Row | SMILES | Gastric lesion score [1] | Concentration_Plasma [2] [nM ml-1] | Inhibition [3] [%] | Ratio [4] | other results
1 | O=C(Cc1ccccc1Nc1c(Cl)cccc1Cl)OCC1(S)CCCCC1 | 6.7 mm | – | – | – | –
2 | CN(CCCOC(=O)Cc1ccccc1Nc1c(Cl)cccc1Cl)CC1(S)CCCCC1 | 28.3 mm | – | – | – | –
3 | CN(CCOC(=O)Cc1ccccc1Nc1c(Cl)cccc1Cl)CC1(S)CCCCC1 | 10.2 mm | – | – | – | –
4 | CCN(CCCOC(=O)Cc1ccccc1Nc1c(Cl)cccc1Cl)CC1(SN=O)CCCCC1 | – | 4.5 | – | – | –
5 | CC(C)(COC(=O)Cc1ccccc1Nc1c(Cl)cccc1Cl)SN=O | 0.7 mm | 19.8 | 32 | 0.4 | –
6 | CN(CCCCOC(=O)Cc1ccccc1Nc1c(Cl)cccc1Cl)CC1(SN=O)CCCCC1 | – | 5.9 | – | – | –
7 | CN(CCCCCOC(=O)Cc1ccccc1Nc1c(Cl)cccc1Cl)CC1(SN=O)CCCCC1 | – | 2.4 | – | – | –
8 | O=NSC1(COC(=O)Cc2ccccc2Nc2c(Cl)cccc2Cl)CCCCC1 | 2 mm | 15.3 | 58 | 0.7 | –
9 | O=NSC1(CN(CCCOC(=O)Cc2ccccc2Nc2c(Cl)cccc2Cl)Cc2ccccc2)CCCCC1 | – | 6.8 | – | – | –
10 | CN(CCCOC(=O)Cc1ccccc1Nc1c(Cl)cccc1Cl)CC1(SN=O)CCCCC1 | 0.7 mm | 7.4 | 53 | 0.6 | Inhibition [5]: 58%; Ratio [6]: 1.1
11 | CCC(CC)(COC(=O)Cc1ccccc1Nc1c(Cl)cccc1Cl)SN=O | 0.4 mm | 13.4 | 95 | 1.1 | –
12 | CN(CCOC(=O)Cc1ccccc1Nc1c(Cl)cccc1Cl)CC1(SN=O)CCCCC1 | 1.1 mM | 5.5 | 70 | 0.8 | Inhibition [5]: 55%; Ratio [6]: 1
13 | O=C([O-])Cc1ccccc1Nc1c(Cl)cccc1Cl.[Na+] [DICLOFENAC SODIUM] | – | – | – | – | Concentration_Plasma [7]: 23.9 nM ml-1
14 | O=C(O)Cc1ccccc1Nc1c(Cl)cccc1Cl [DICLOFENAC] | – | – | 84 | – | Inhibition [5]: 53%
